In ChEMBL document CHEMBL4257452, “A mini-library system to investigate non-essential residues of lipid-phosphatidylserine (PS) binding peptide-peptoid hybrid PPS1” (Medchemcomm, 2017):
Activity calls are given as the source filed them. The calls are words filed in the database; no cut-off is given here. Starred links: 1 amine or outer side, 2 acyl side, 3 side chain; linkers in the order of their positions; H or OH if unused. Positions of bridges follow the written chain, without caps; N, C: chain ends. Non-standard residues stand in square brackets, D forms with d. Residues, ends and D or L forms follow the SMILES beside them. Chains are numbered I, II in the order given. Gly(N-piperonyl) = O=C(O)CNCc1ccc2c(c1)OCO2; X5 = O=C(CN(c1ccc2c(c1)OCCO2)[*:1])[*:2]; N(4-MeOBn)Gly = COc1ccc(CNCC(=O)O)cc1; X3 = CC(c1ccccc1)N(CC(=O)[*:2])[*:1]; Nrpe = C[C@@H](NCC(=O)O)c1ccccc1; NAllylGly = C=CCNCC(=O)O; Nlys = NCCCCNCC(=O)O; Nme = COCCNCC(=O)O

What was measured:
[1] = Cytotoxicity against human HBEC3-KT cells assessed as reduction in cell viability at 1 uM after 24 hrs by MTS assay; format: cell-based
Procedure, shortened: (§1)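 HCC4017 cells (RPMI, 5% FBS) and HBEC-3KT normal lung cells (KSFM with recombinant human EGF and bovine pituitary extract) were plated at 10 000 cells/well in triplicate and left to adhere overnight. They were exposed to 1 or 20 μM compound for 24 h. MTS reagent was then added for 2 h and absorbance read at 490 nm. Viability is % of untreated control wells.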

[2] = Cytotoxicity against human HBEC3-KT cells assessed as reduction in cell viability at 20 uM after 24 hrs by MTS assay; format: cell-based; procedure, shortened: as §1
[3] = test system: HCC4017; test: Cytotoxicity against human HCC4017 cells assessed as reduction in cell viability at 1 uM after 24 hrs by MTS assay; format: functional, cell-based; procedure, shortened: as §1
[4] = test system: HCC4017; test: Cytotoxicity against human HCC4017 cells assessed as reduction in cell viability at 20 uM after 24 hrs by MTS assay; format: functional, cell-based; procedure, shortened: as §1
[5] = test system: HCC4017; test: Cytotoxicity against human HCC4017 cells assessed as reduction in cell viability up to 100 uM after 24 hrs by calcein-AM dye based fluorescence assay; format: functional; conditions: in the assay text read “up to 50 uM” for “up to 100 uM”
Procedure, shortened: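 HCC4017 cells were seeded at 10 000 cells/well in triplicate, adhered overnight, and treated with a graded series of compounds for 24 h. Medium was replaced with PBS containing calcein AM (1 mM as printed) for 15 min at room temperature. Fluorescence emission was read at 520 nm.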

Compound	Activity [1]	Activity [2]	Activity [3]	Activity [4]	Activity [5]
COc1ccc(CN(CC(=O)N(CC(=O)N[C@@H](CCCCN)C(=O)N[C@H](CCCCN)C(=O)N[C@@H](CCSC)C(=O)NCCCC[C@H](NC(=O)[C@H](CCSC)NC(=O)[C@@H](CCCCN)NC(=O)[C@H](CCCCN)NC(=O)CN(C(=O)CN(Cc2ccc(OC)cc2)C(=O)CN(C(=O)CN(Cc2ccc3c(c2)OCO3)C(=O)CN[C@H](C)c2ccccc2)[C@H](C)c2ccccc2)c2ccc3c(c2)OCCO3)C(N)=O)c2ccc3c(c2)OCCO3)C(=O)CN(C(=O)CN(Cc2ccc3c(c2)OCO3)C(=O)CN[C@H](C)c2ccccc2)[C@H](C)c2ccccc2)cc1 (I: H-[Nrpe][Gly(N-piperonyl)][Nrpe][N(4-MeOBn)Gly][X5]K[dK]MK-NH2 / II: H-[Nrpe][Gly(N-piperonyl)][Nrpe][N(4-MeOBn)Gly][X5]K[dK]M; amide I:9-II:C)	Non-Toxic	Non-Toxic	inactive	Active	–
C=CCNCC(=O)N(CCOC)CC(=O)N(CC=C)CC(=O)N(CCOC)CC(=O)N(CC=C)CC(=O)NCC(=O)NC(CCCCN)C(=O)NC(CCSC)C(=O)NCCCCC(NC(=O)C(CCSC)NC(=O)C(CCCCN)NC(=O)CNC(=O)CN(CC=C)C(=O)CN(CCOC)C(=O)CN(CC=C)C(=O)CN(CCOC)C(=O)CNCC=C)C(N)=O (stereo not given) (I: H-[NAllylGly][Nme][NAllylGly][Nme][NAllylGly]GKMK-NH2 / II: H-[NAllylGly][Nme][NAllylGly][Nme][NAllylGly]GKM; amide I:9-II:C; configuration not given here)	Non-Toxic	Non-Toxic	inactive	–	inactive
COc1ccc(CN(CC(=O)N(CCCCN)CC(=O)NC(CCCCN)C(=O)NC(CCCCN)C(=O)NCCCCC(NC(=O)C(CCCCN)NC(=O)C(CCCCN)NC(=O)CN(CCCCN)C(=O)CN(Cc2ccc(OC)cc2)C(=O)CN(C(=O)CN(Cc2ccc3c(c2)OCO3)C(=O)CNC(C)c2ccccc2)C(C)c2ccccc2)C(N)=O)C(=O)CN(C(=O)CN(Cc2ccc3c(c2)OCO3)C(=O)CNC(C)c2ccccc2)C(C)c2ccccc2)cc1 (stereo not given) (I: H-[X3][Gly(N-piperonyl)][X3][N(4-MeOBn)Gly][Nlys]KKK-NH2 / II: H-[X3][Gly(N-piperonyl)][X3][N(4-MeOBn)Gly][Nlys]KK; amide I:8-II:C; configuration not given here)	–	–	–	Active	Active
COc1ccc(CN(CC(=O)N(CCCCN)CC(=O)N[C@@H](CCCCN)C(=O)N[C@H](CCCCN)C(=O)N[C@@H](CCSC)C(=O)NCCCC[C@H](NC(=O)[C@H](CCSC)NC(=O)[C@@H](CCCCN)NC(=O)[C@H](CCCCN)NC(=O)CN(CCCCN)C(=O)CN(Cc2ccc(OC)cc2)C(=O)CN(C(=O)CN(Cc2ccc3c(c2)OCO3)C(=O)CN[C@H](C)c2ccccc2)[C@H](C)c2ccccc2)C(N)=O)C(=O)CN(C(=O)CN(Cc2ccc3c(c2)OCO3)C(=O)CN[C@H](C)c2ccccc2)[C@H](C)c2ccccc2)cc1 (I: H-[Nrpe][Gly(N-piperonyl)][Nrpe][N(4-MeOBn)Gly][Nlys]K[dK]MK-NH2 / II: H-[Nrpe][Gly(N-piperonyl)][Nrpe][N(4-MeOBn)Gly][Nlys]K[dK]M; amide I:9-II:C)	Non-Toxic	Non-Toxic	inactive	Active	Active
